In ChEMBL document CHEMBL1132450, “New natural sesquiterpenes as modulators of daunomycin resistance in a multidrug-resistant Leishmania tropica line” (1999):

Key:
Leishmania tropica [1] = experiment: The compound was tested for growth inhibition against DNM-R150 (Leishmania tropica) parasites, at a concentration of 30 uM; assay type: functional
How it was run: (§1)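 Multidrug-resistant L. tropica DNM-R150 line, kept under continuous 150 µM daunomycin and overexpressing a Pgp-like transporter. Parasites were grown at 28 °C in modified RPMI 1640 with 20% heat-inactivated fetal bovine serum and tested for growth sensitivity to the sesquiterpene.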

Leishmania tropica [2] = experiment: The compound was tested for growth inhibition against Wild type parasites, at a concentration of 15 uM; assay type: functional
How it was run: (§2)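 Wild-type L. tropica LRC clone, obtained by agar plating. Cultured at 28 °C in modified RPMI 1640 with 20% heat-inactivated fetal bovine serum. Growth sensitivity to the sesquiterpene was assessed.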

Leishmania tropica [3] = experiment: The compound was tested for growth inhibition against DNM-R150 (Leishmania tropica) parasites, at a concentration of 15 uM; assay type: functional; how it was run: as §1
Leishmania tropica [4] = experiment: The compound was tested for growth inhibition against Wild type parasites, at a concentration of 30 uM; assay type: functional; how it was run: as §2
[5] = The compound was tested for binding activity against nucleotide-binding domain 2, with quenching at 50 uM
How it was run: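 Recombinant Leishmania Pgp-like transporter NBD2, expressed in E. coli M15 [pREP4] and affinity-purified, at 0.2–0.5 µM final in pH 8.5 potassium phosphate buffer with 1 M NaCl, glycerol, HECAMEG and 10 mM imidazole, 25 °C. Sesquiterpene in DMSO (≤2% final) titrated in. Intrinsic fluorescence read at 300–350 nm emission (288 nm excitation), corrected for inner-filter and dilution. Quenching at 50 µM was read graphically from the curve.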

Leishmania tropica [6] = experiment: The compound was tested for growth inhibition against DNM-R150 (Leishmania tropica) parasites, at a concentration of 15 uM.; assay type: functional; how it was run: as §1
Leishmania tropica [7] = experiment: The compound was tested for growth inhibition against Wild type parasites, at a concentration of 30 uM.; assay type: functional; how it was run: as §2
Leishmania tropica [8] = experiment: The compound was tested for growth inhibition against Wild type parasites, at a concentration of 15 uM.; assay type: functional; how it was run: as §2
Leishmania tropica [9] = experiment: The compound was tested for growth inhibition against DNM-R150 (Leishmania tropica) parasites, at a concentration of 30 uM.; assay type: functional; how it was run: as §1

Which results are given for `CCC(C)C(=O)OC[C@]12[C@H](OC(=O)c3ccccc3)[C@@H](OC(=O)C(C)CC)[C@@H]3[C@@H](O)[C@]1(OC3(C)C)[C@@](C)(O)C[C@H](O)[C@@H]2OC(C)=O` (some centres undefined)?
Growth inhibition (Leishmania tropica [1]): 92.6%; Growth inhibition (Leishmania tropica [2]): 5.3%; Growth inhibition (Leishmania tropica [3]): 83.1%; Growth inhibition (Leishmania tropica [4]): 4%; Quenching [5]: 27.5%

With `CCC(C)C(=O)OC[C@]12[C@H](OC(=O)c3ccccc3)[C@@H](OC(C)=O)[C@@H]3[C@@H](OC(C)=O)[C@]1(OC3(C)C)[C@@](C)(O)C[C@H](O)[C@@H]2OC(=O)c1ccccc1` (some centres undefined) as the compound, how does the Growth inhibition (Leishmania tropica [1]) read?
Its Growth inhibition is 95.4%.

What about the Growth inhibition (Leishmania tropica [2]) of the same compound?
Its Growth inhibition is 25.5%.

What about the Growth inhibition (Leishmania tropica [3]) of the same compound?
The Growth inhibition was 77.8%.

What about the Growth inhibition (Leishmania tropica [4]) of the same compound?
Its Growth inhibition is 62.9%.

For `CC(=O)OC[C@@]12[C@@H](OC(C)=O)CC[C@](C)(O)[C@]13OC(C)(C)[C@H]([C@H](OC(C)=O)[C@H]2OC(=O)c1ccccc1)[C@H]3OC(C)=O`, which Growth inhibition (Leishmania tropica [6]) is on record?
The Growth inhibition was 16.3%.

And the Growth inhibition (Leishmania tropica [7])?
The Growth inhibition was 16.9%.

What about the Growth inhibition (Leishmania tropica [8]) of the same compound?
The Growth inhibition was 13.5%.

What about the Quenching [5] of the same compound?
Its Quenching is 27%.

And the Growth inhibition (Leishmania tropica [9])?
Its Growth inhibition is 49.8%.

What does the source list for `CCC(C)C(=O)OC[C@]12[C@H](OC(=O)c3ccccc3)[C@@H](OC(C)=O)[C@@H]3[C@@H](O)[C@]1(OC3(C)C)[C@@](C)(O)C[C@H](OC(C)=O)[C@@H]2OC(C)=O` (some centres undefined)?
Growth inhibition (Leishmania tropica [6]): 26.8%; Growth inhibition (Leishmania tropica [7]): 11.1%; Growth inhibition (Leishmania tropica [8]): 7.5%; Quenching [5]: 30.8%; Growth inhibition (Leishmania tropica [9]): 91.7%

What does the source list for `CCC(C)C(=O)OC[C@]12[C@H](OC(=O)c3ccccc3)[C@@H](OC(C)=O)[C@@H]3[C@@H](OC(C)=O)[C@]1(OC3(C)C)[C@@](C)(O)C[C@H](OC(C)=O)[C@@H]2OC(C)=O` (some centres undefined)?
Growth inhibition (Leishmania tropica [6]): 40.9%; Growth inhibition (Leishmania tropica [7]): 9.5%; Growth inhibition (Leishmania tropica [8]): 4.9%; Quenching [5]: 22.8%; Growth inhibition (Leishmania tropica [9]): 86.1%

With `CCC(C)C(=O)OC[C@]12[C@@H](OC(=O)c3ccccc3)[C@H](OC(=O)c3cccnc3)[C@@H]3[C@@H](OC(C)=O)[C@]1(OC3(C)C)[C@@](C)(O)C[C@H](OC(C)=O)[C@@H]2OC(C)=O` (some centres undefined) as the compound, how does the Growth inhibition (Leishmania tropica [6]) read?
Its Growth inhibition is 32.3%.

What about the Growth inhibition (Leishmania tropica [7]) of the same compound?
The Growth inhibition was 6.2%.

What about the Growth inhibition (Leishmania tropica [8]) of the same compound?
Its Growth inhibition is 7.5%.

What about the Quenching [5] of the same compound?
Its Quenching is 31.8%.

And the Growth inhibition (Leishmania tropica [9])?
The Growth inhibition was 82.5%.

For `CCC(C)C(=O)OC[C@@]12[C@@H](OC(C)=O)CC[C@](C)(O)[C@]13OC(C)(C)[C@H]([C@@H](OC(=O)c1cccnc1)[C@@H]2OC(=O)c1ccccc1)[C@H]3OC(C)=O` (some centres undefined), which Growth inhibition (Leishmania tropica [1]) is on record?
Its Growth inhibition is 96.1%.

And the Growth inhibition (Leishmania tropica [2])?
Its Growth inhibition is 6.9%.

And the Growth inhibition (Leishmania tropica [3])?
The Growth inhibition was 92.9%.

And the Growth inhibition (Leishmania tropica [4])?
Its Growth inhibition is 13.8%.

And the Quenching [5]?
Its Quenching is 34.3%.

For `CCC(C)C(=O)OC[C@]12[C@H](OC(=O)c3ccccc3)[C@@H](OC(C)=O)[C@@H]3[C@@H](O)[C@]1(OC3(C)C)[C@@](C)(O)C[C@H](OC(=O)c1cccnc1)[C@@H]2O` (some centres undefined), which Growth inhibition (Leishmania tropica [1]) is on record?
Its Growth inhibition is 88.3%.

What about the Growth inhibition (Leishmania tropica [2]) of the same compound?
The Growth inhibition was 9.3%.

And the Growth inhibition (Leishmania tropica [3])?
Its Growth inhibition is 20.8%.

And the Growth inhibition (Leishmania tropica [4])?
The Growth inhibition was 8.4%.

And the Quenching [5]?
The Quenching was 31.1%.

For `CCC(C)C(=O)OC[C@]12[C@H](OC(=O)c3ccccc3)[C@@H](OC(C)=O)[C@@H]3[C@@H](O)[C@]1(OC3(C)C)[C@@](C)(O)C[C@H](O)[C@@H]2OC(=O)c1ccccc1` (some centres undefined), which Growth inhibition (Leishmania tropica [1]) is on record?
Its Growth inhibition is 96%.

And the Growth inhibition (Leishmania tropica [2])?
The Growth inhibition was 9.8%.

What about the Growth inhibition (Leishmania tropica [3]) of the same compound?
Its Growth inhibition is 90.5%.

What about the Growth inhibition (Leishmania tropica [4]) of the same compound?
The Growth inhibition was 30%.

And the Quenching [5]?
Its Quenching is 31.4%.
